Measurements: ChEMBL document CHEMBL1149197, “Design and synthesis of beta-amino-alpha-hydroxy amide derivatives as inhibitors of MetAP2 and HUVEC growth” (Bioorg Med Chem Lett, 2004)
Converted amounts (≈) assume the structure as drawn.

Experiments:
Assay type in all cases: functional
[1] = system: HUVEC; experiment: In vitro anti-proliferative activity against human umbilical vein endothelial cells at 5 uM.; details: for inhibition of growth at 5 µM: Homo sapiens, HUVEC, read-out: GI
[2] = system: HUVEC; experiment: Anti-proliferative activity against human umbilical vein endothelial cells (HUVECs)
In short: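 HUVECs seeded at 1500 cells/well and cultured 24 h at 37 °C, then exposed to a dose-response series of compound for 24 h. Proliferation was read as ³H-thymidine incorporation by scintillation proximity assay. GI₅₀ was taken from plots of percent-of-control ³H-thymidine uptake versus compound concentration.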

[3] = species: Bos taurus; experiment: Anti-proliferative activity against calf endothelial cells; details: endothelial cell

SMILES | inhibition of growth at 5 µM [1] [%] | GI50 ([2]; Homo sapiens, HUVEC) [µM] | further results
COc1cc(/C=C/C(=O)NC2CCC(NC(=O)[C@@H](O)[C@H](N)CC3CCCCC3)CC2)cc(OC)c1OC (some centres not stated) | 52 | – | –
COc1cc(/C=C/C(=O)Nc2ccc(NC(=O)[C@@H](O)[C@H](N)CCc3ccccc3)c(C)c2)cc(OC)c1OC | 92 | 2.3 | –
CCSCC[C@@H](N)[C@H](O)C(=O)Nc1ccc(NC(=O)/C=C/c2cc(OC)c(OC)c(OC)c2)cc1 | 89 | – | –
COc1cc(/C=C/C(=O)O[C@@H]2CC[C@]3(CO3)[C@@H]([C@]3(C)O[C@H]3CCC=C(C)C)[C@@H]2OC)cc(OC)c1OC | – | – | IC50 [3]: 3e-05 ng/mL (≈ 5.81e-05 nM)
CCOc1ccc(CCC(=O)Nc2ccc(NC(=O)[C@@H](O)[C@H](N)CC3CCCCC3)cc2)cc1 | 42 | – | –
CCOc1ccc(/C=C/C(=O)Nc2ccc(NC(=O)[C@@H](O)[C@H](N)CCc3ccccc3)cc2)cc1 | > 98 | 1.8 | –
COc1cc(/C=C/C(=O)Nc2ccc(NC(=O)[C@@H](O)[C@H](N)CCc3ccccc3)cc2)cc(OC)c1OC | > 98 | 0.85 | –
CCSCC[C@@H](N)[C@H](O)C(=O)Nc1ccccc1 | 0 | – | –
COc1cc(/C=C/C(=O)NC2CCC(NC(=O)[C@@H](O)[C@H](N)CCc3ccccc3)CC2)cc(OC)c1OC (some centres not stated) | 46 | – | –
COc1cc(/C=C/C(=O)Nc2ccc(NC(=O)[C@@H](O)[C@H](N)CCC3CCCCC3)cc2)cc(OC)c1OC | > 98 | 0.8 | –
COc1cc(NC(=O)/C=C/c2cc(OC)c(OC)c(OC)c2)ccc1NC(=O)[C@@H](O)[C@H](N)CCc1ccccc1 | > 98 | 0.7 | –
COc1cc(/C=C/C(=O)Nc2ccc(NC(=O)[C@@H](O)[C@H](N)CC3CCCCC3)cc2C)cc(OC)c1OC | > 98 | 1.8 | –
COc1cc(/C=C/C(=O)Nc2ccc(NC(=O)[C@@H](O)[C@H](N)Cc3ccccc3)cc2)cc(OC)c1OC | 93 | – | –
COc1cc(NC(=O)[C@@H](O)[C@H](N)CC2CCCCC2)ccc1NC(=O)/C=C/c1cc(OC)c(OC)c(OC)c1 | > 98 | 1.2 | –
CCOc1ccc(/C=C/C(=O)Nc2ccc(NC(=O)[C@@H](O)[C@H](N)CC3CCCCC3)cc2)cc1 | > 98 | 1 | –
CCSCC[C@@H](N)[C@H](O)C(=O)Nc1ccc(NC(=O)c2cc(OC)c(OC)c(OC)c2)cc1 (single isomer, unassigned) | 20 | – | –
CCSCCC(N)C(O)C(=O)Nc1ccc(NC(=O)/C=C/c2ccc(OC)cc2)cc1 (single isomer, unassigned) | 43 | – | –
CCSCCC(N)C(O)C(=O)Nc1ccc(NC(=O)/C=C/c2ccccc2)cc1 (single isomer, unassigned) | 48 | – | –
CCSCC[C@@H](N)[C@H](O)C(=O)Nc1ccc(NC(=O)c2ccc(OC)cc2)cc1 (single isomer, unassigned) | 15 | – | –
CCOc1ccc(/C=C/C(=O)Nc2ccc(NC(=O)C(O)C(N)CCSCC)cc2)cc1 (single isomer, unassigned) | 91 | – | –
COc1cc(/C=C/C(=O)Nc2ccc(NC(=O)[C@@H](O)[C@H](N)CC3CCCCC3)cc2)cc(OC)c1OC (stereo in doubt) | – | – | GI50 [2]: 2 µM; growth inhibition (GI) [1]: 96%
COc1cc(/C=C/C(=O)Nc2ccc(NC(=O)[C@@H](O)[C@H](N)CC3CCCCC3)cc2)cc(OC)c1OC (stereo in doubt; 11) | > 98 | – | GI50 [2]: 0.67 µM
